In ChEMBL document CHEMBL1126125, “Synthesis and antibacterial activity of 1-(substituted pyrrolyl)-7-(substituted amino)-6-fluoro-1,4-dihydro-4-oxo-3- quinolinecarboxylic acids” (1992):
Converted amounts (≈) assume the structure as drawn.

What was measured:
Staphylococcus aureus = assay: In vitro antibacterial activity against Staphylococcus aureus ATCC 6538p.; type: functional
Method in brief: (§1)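 Agar dilution MIC. Organisms grown overnight in brain-heart infusion broth at 37 °C. Compound stock of 5 mg/mL serially diluted two-fold in BHI agar, giving final test concentrations of 200 to […] μg/mL. Plates incubated 24 h at 37 °C. MIC read as the lowest concentration that inhibited visible growth.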

Escherichia coli = assay: In vitro antibacterial activity against Escherichia coli ATCC 25922.; type: functional; method in brief: as §1

| MIC (Staphylococcus aureus) [µg/mL] | MIC (Escherichia coli) [µg/mL] | Compound |
| --- | --- | --- |
| 25 (≈ 58.6 µM) | 12.5 (≈ 29.3 µM) | CN1CCN(c2cc3c(cc2F)c(=O)c(C(=O)O)cn3-c2ccc([N+](=O)[O-])cc2)CC1 |
| 25 (≈ 58.4 µM) | > 100 | CC1CCCN(c2cc3c(cc2F)c(=O)c(C(=O)O)cn3-c2cn(C)cc2[N+](=O)[O-])C1 (stereo not drawn) |
| 6.25 (≈ 17.2 µM) | 12.5 (≈ 34.5 µM) | O=C(O)c1cn(-c2ccc([N+](=O)[O-])cc2)c2cc(Cl)c(F)cc2c1=O |
| 12.5 (≈ 29.2 µM) | > 100 | CC1CCN(c2cc3c(cc2F)c(=O)c(C(=O)O)cn3-c2cn(C)cc2[N+](=O)[O-])CC1 |
| 100 (≈ 273 µM) | 100 (≈ 273 µM) | Cn1cc(-n2cc(C(=O)O)c(=O)c3cc(F)c(Cl)cc32)c([N+](=O)[O-])c1 |
| 100 (≈ 233 µM) | 100 (≈ 233 µM) | CC1CN(c2cc3c(cc2F)c(=O)c(C(=O)O)cn3-c2cn(C)cc2[N+](=O)[O-])CCN1 (stereo not drawn) |
| 0.195 (≈ 0.488 µM) | 0.39 (≈ 0.976 µM) | CN1CCN(c2cc3c(cc2F)c(=O)c(C(=O)O)cn3-c2ccc(F)cc2)CC1 [DIFLOXACIN] |
| > 100 | > 100 | Cn1cc(-n2cc(C(=O)O)c(=O)c3cc(F)c(N4CCCC4)cc32)c([N+](=O)[O-])c1 |
| 100 (≈ 233 µM) | 100 (≈ 233 µM) | CN1CCN(c2cc3c(cc2F)c(=O)c(C(=O)O)cn3-c2cn(C)cc2[N+](=O)[O-])CC1 |
| 50 (≈ 121 µM) | 100 (≈ 241 µM) | Cn1cc(-n2cc(C(=O)O)c(=O)c3cc(F)c(N4CCCCC4)cc32)c([N+](=O)[O-])c1 |
| 100 (≈ 241 µM) | 100 (≈ 241 µM) | Cn1cc(-n2cc(C(=O)O)c(=O)c3cc(F)c(N4CCNCC4)cc32)c([N+](=O)[O-])c1 |
| 100 (≈ 233 µM) | 100 (≈ 233 µM) | Cn1cc(-n2cc(C(=O)O)c(=O)c3cc(F)c(N4CCCNCC4)cc32)c([N+](=O)[O-])c1 |
| > 100 | > 100 | CC1CCCN(c2cc3c(cc2F)c(=O)c(C(=O)O)cn3-c2ccc([N+](=O)[O-])cc2)C1 (stereo not drawn) |
| 0.78 (≈ 1.95 µM) | 12.5 (≈ 31.2 µM) | Cn1cc([N+](=O)[O-])cc1-n1cc(C(=O)O)c(=O)c2cc(F)c(N3CCCC3)cc21 |
| 100 (≈ 259 µM) | 50 (≈ 130 µM) | Cn1cc(N)c(-n2cc(C(=O)O)c(=O)c3cc(F)c(N4CCNCC4)cc32)c1 |
| > 100 | > 100 | O=C(O)c1cn(-c2ccc([N+](=O)[O-])cc2)c2cc(N3CCCC3)c(F)cc2c1=O |
| 6.25 (≈ 14.6 µM) | 3.12 (≈ 7.28 µM) | CN1CCN(c2cc3c(cc2F)c(=O)c(C(=O)O)cn3-c2cc([N+](=O)[O-])cn2C)CC1 |
| 50 (≈ 137 µM) | 100 (≈ 273 µM) | Cn1cc([N+](=O)[O-])cc1-n1cc(C(=O)O)c(=O)c2cc(F)c(Cl)cc21 |
| 3.12 (≈ 7.29 µM) | 100 (≈ 233 µM) | CC1CCCN(c2cc3c(cc2F)c(=O)c(C(=O)O)cn3-c2cc([N+](=O)[O-])cn2C)C1 (stereo not drawn) |
